Screening data (PubChem)
Rows were chosen to be rich in hits. Some 5.8% of all compounds tested hit in one or more screens of this group.
T cruzi growth-1: T. cruzi proliferation inhibition; T. cruzi beta-gal in NIH3T3, GalScreen luminescence, 90 h; inhibition, % at 8.34 µM; actives 5.9% (n = 77,000); AID 624255;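 active = mean inhibition above about 93%, with at least 55% of replicates each passing it, limit read from the data, passing the limit was not always enough; inconclusive = only one of those two conditions holds; inactive = neither condition holds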
GASC1 inh: blocks human GASC-1 (KDM4C) demethylase activity; AID 720574; GST-KDM4C 2-372, H3K9me3 peptide, LANCE TR-FRET; inhibition, % at 12.5 µM; actives 0.15% (n = 96,000);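 active = mean replicate inhibition above about 25%, with at least 55% of replicates also reaching it, limit read from the data, passing the limit was not always enough; inconclusive = only one of those two conditions met; inactive = neither condition met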
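Assay system: GST-GASC-1 enzyme fragment 2-372 | Amount: 10 nM enzyme | Medium: HEPES buffer, pH 7.5, plus ascorbate | Reagent: H3K9me3 peptide substrate, Fe(II), 2-oxoglutarate | Doses: Single-point compound screen | Incubation: 30 min demethylation and 1 h detection at room temperature | Measured by: LANCE TR-FRET, excitation 340 nm, emissions 618 and 671 nm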
Pf Dd2 inh: blocks growth of Plasmodium falciparum Dd2 parasites | AID 1159554 | P. falciparum Dd2 growth, SYBR Green, 72 h; hits give low values | activity change, % at 10 µM | actives 2.3% (n = 94,000); in the data active = activity change below about -80%; inconclusive = no clear call, values can overlap the other calls
IDH1 R132H inh: blocks human IDH1 R132H reductase activity. AID 624101. actives 0.18% (n = 70,000). diaphorase/resazurin fluorescence, 60 min. inhibition, % at 10 µM; in the data active = inhibition above about 34%; inconclusive = no clear call, values can overlap the other calls; inactive = below about 11%;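 also: 0% = DMSO and 100% = no enzyme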
Target sequence (O75874 whole entry R132H): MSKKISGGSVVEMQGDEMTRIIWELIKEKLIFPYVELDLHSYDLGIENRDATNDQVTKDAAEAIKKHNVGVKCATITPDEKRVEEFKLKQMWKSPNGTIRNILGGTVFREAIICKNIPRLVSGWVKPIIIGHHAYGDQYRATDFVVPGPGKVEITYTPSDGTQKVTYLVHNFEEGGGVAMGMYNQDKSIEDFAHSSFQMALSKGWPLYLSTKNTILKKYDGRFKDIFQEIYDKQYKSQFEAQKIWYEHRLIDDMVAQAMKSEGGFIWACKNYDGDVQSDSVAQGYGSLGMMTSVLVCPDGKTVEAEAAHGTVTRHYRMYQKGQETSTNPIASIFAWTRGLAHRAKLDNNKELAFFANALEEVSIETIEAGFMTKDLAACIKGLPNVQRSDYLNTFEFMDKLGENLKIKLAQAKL
T cruzi growth-2: blocks T. cruzi growth in NIH3T3 host cells; shares compounds with T cruzi growth-1; AID 651739; actives 72% (n = 5,600); T. cruzi beta-gal in NIH3T3, GalScreen luminescence, 90 h; inhibition, % at 8.35 µM;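 active = mean replicate inhibition above about 95% and at least 55% of replicates individually reaching it, limit read from the data; inconclusive = only one of the two criteria is met; inactive = neither criterion is met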
T cruzi growth-3: blocks T. cruzi growth in NIH3T3 host cells | shares compounds with T cruzi growth-1 | T. cruzi beta-gal in NIH3T3, GalScreen luminescence, 90 h | inhibition, % at 2.09 µM | actives 21% (n = 5,600);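 active = mean inhibition above about 95%, with at least 55% of replicates also reaching it, limit read from the data; inconclusive = meets just one of the two conditions; inactive = meets neither condition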;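 also: plate controls were neutral control median for no effect and positive control median for full effect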
NIH3T3 tox: NIH/3T3 (mouse) viability loss; shares compounds with T cruzi growth-1; NIH/3T3 viability, CellTiter-Glo ATP luminescence, 90 h; cytotoxicity (signal decrease), % at 8.35 µM; actives 14% (n = 5,600); AID 651742;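 active = mean signal decrease across replicates above about 35% based on untreated-well scatter, with enough replicates individually passing, limit read from the data; inconclusive = no rule stated though some were filed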;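 also: 0% = median of neutral control wells and 100% = median of positive control wells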
3T3 cytotox 2: cytotoxicity in mouse NIH/3T3 fibroblasts | shares compounds with T cruzi growth-1 | NIH/3T3 viability, CellTiter-Glo ATP luminescence, 90 h | inhibition, % at 24.9 µM | actives 56% (n = 5,600);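 active = mean loss of cell viability signal at or above a set limit, and enough replicates individually reaching it; inconclusive = meets only the mean limit or only the replicate share; inactive = meets neither condition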;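 also: 0% = median of neutral control wells and 100% = median of positive control wells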
Numbers without * were called inactive; ? = inconclusive; nt = no result given.

SMILES	T cruzi growth-1	GASC1 inh	Pf Dd2 inh	IDH1 R132H inh	T cruzi growth-2	T cruzi growth-3	NIH3T3 tox	3T3 cytotox 2
CC1CCC2(CC1)Oc1ccccc1C1CC(c3ccco3)=NN12 (stereo not given)	nt	nt	nt	4.5	nt	nt	nt	nt
C[C@H](CO)N1C[C@H](C)[C@@H](CN(C)Cc2ccc(C(F)(F)F)cc2)Oc2ccc(NC(=O)Nc3ccccc3)cc2C1=O	51.5	0.8	-79.2	nt	nt	nt	nt	nt
N#Cc1c(NC(=O)Cn2cnc3scc(-c4ccccc4)c3c2=O)sc2c1CCC2	nt	nt	nt	0.4	nt	nt	nt	nt
COc1ccccc1N1C(=O)CC(SCC(=O)Nc2ccc(F)cc2)C1=O (stereo not given)	nt	nt	nt	0.4	nt	nt	nt	nt
COc1ccccc1CCNC(=O)c1cc(-c2ccccc2)nc2ccccc12	nt	nt	nt	0.0	nt	nt	nt	nt
C[C@H](CO)N1C[C@H](C)[C@@H](CN(C)C(=O)CN(C)C)Oc2cc(C#Cc3ccccc3)ccc2S1(=O)=O	?	-0.1	-83.1*	0.2	104.8*	62.2	1.8	103.7*
O=C(NCCc1c[nH]c2ccccc12)NC1CCCCC1	nt	nt	nt	0.3	nt	nt	nt	nt
CN(C)CC(=O)N1[C@@H]2c3ccc(-c4ccc(F)cc4)c(=O)n3C[C@@H]2[C@@H](CO)[C@@H]1C(=O)NC1CCCC1	101.1*	-1.2	-11.0	nt	31.8	4.3	-6.3	-2.4
Cc1ccccc1S(=O)(=O)N1CC[C@@H]2[C@H]1c1cc(-c3ccccc3F)ccc1N[C@@H]2CO	-11.0	-0.1	2.2	nt	nt	nt	nt	nt
COc1ccccc1NC(=O)N1CCCCN2[C@H](CO)[C@H](c3ccc(C#Cc4ccccc4)cc3)[C@H]2C1	58.3	-3.3	-78.6	nt	nt	nt	nt	nt
CC(C)C#Cc1ccc([C@H]2[C@@H](C#N)N(C(=O)c3ccccn3)[C@@H]2CO)cc1	?	1.5	-21.7	nt	103.9*	101.6*	8.7	4.6
C[C@H](CO)N1C[C@H](C)[C@H](CN(C)C(=O)c2ccncc2)Oc2cc(C#CC3CC3)ccc2S1(=O)=O	103.1*	1.1	-48.5	5.6	92.5	74.1	0.4	27.7*
Cc1cccc(N(CC(=O)Nc2ccccc2-c2ccccc2)S(C)(=O)=O)c1C	nt	nt	nt	0.1	nt	nt	nt	nt
C[C@H]1CN([C@@H](C)CO)C(=O)c2cc(NC(=O)Nc3ccc4c(c3)OCO4)ccc2O[C@H]1CN(C)Cc1ccc(C(=O)Nc2ccccc2N)cc1	97.9*	0.7	-3.3	nt	85.5	78.7	1.6	9.6
CCCN(C)C[C@@H]1Oc2cc(C#Cc3ccc(OC)cc3)ccc2S(=O)(=O)N([C@@H](C)CO)C[C@@H]1C	?	-3.5	-85.1*	0.4	110.1*	85.5	43.4*	103.9*
C[C@H]1CN([C@@H](C)CO)S(=O)(=O)c2ccc(C#Cc3ccccn3)cc2O[C@@H]1CN(C)Cc1cccc(F)c1	126.5*	-10.5	-5.4	nt	97.9*	82.7	-32.0	69.9*
O=C(CCC1COc2ccccc2O1)Nc1ccc(NC(=O)c2ccccc2F)cc1 (stereo not given)	nt	nt	nt	0.5	nt	nt	nt	nt
COc1ccc(S(=O)(=O)Nc2ccc3c(c2)C(=O)N([C@H](C)CO)C[C@H](C)[C@H](CN(C)S(=O)(=O)c2cccs2)OCCCC[C@H](C)O3)cc1	?	0.9	-24.5	nt	106.1*	81.2	30.2	16.2
COc1ccc(NC(=O)N(C)C[C@@H]2Oc3cc(C#CCC(C)C)ccc3S(=O)(=O)N([C@H](C)CO)C[C@H]2C)cc1	89.1	6.8	-34.4	0.5	nt	nt	nt	nt
O=C(c1ccccn1)N1CC[C@@H]2[C@@H](CO)Nc3ccc(-c4ccccc4)cc3[C@@H]21	104.9*	0.4	-32.3	nt	101.2*	86.1	-18.1	-14.1
C[C@@H]1CCCCO[C@H](CN(C)C(=O)CCC(F)(F)F)[C@H](C)CN([C@H](C)CO)C(=O)c2cc(NS(=O)(=O)c3ccc(Cl)cc3)ccc2O1	101.2*	-0.8	-64.9	-0.3	100.2*	60.8	18.4	-4.1
C[C@H](CO)N1C[C@H](C)[C@H](CN(C)Cc2ccc(C(F)(F)F)cc2)OCCCC[C@H](C)Oc2ccc(NC(=O)Nc3ccc(F)cc3)cc2C1=O	92.5	-1.6	-21.3	nt	nt	nt	nt	nt
CCCNC(=O)N1[C@@H](C#N)[C@@H](c2ccccc2)[C@@H]1CO	-61.8	-2.0	7.6	nt	nt	nt	nt	nt
COc1cccc(NC(=O)N(C)C[C@H]2Oc3ncc(C#Cc4ccccc4)cc3C(=O)N([C@@H](C)CO)C[C@H]2C)c1	?	nt	-37.1	nt	104.5*	51.5	2.3	38.3*
O=C(COc1ccccc1[N+](=O)[O-])Nc1ccc2oc(-c3ccc(F)cc3Cl)nc2c1	nt	nt	nt	1.1	nt	nt	nt	nt
SMILES	T cruzi growth-1	GASC1 inh	Pf Dd2 inh	IDH1 R132H inh	T cruzi growth-2	T cruzi growth-3	NIH3T3 tox	3T3 cytotox 2
C[C@@H]1CN([C@H](C)CO)S(=O)(=O)c2ccc(C3=CCCCC3)cc2O[C@@H]1CN(C)Cc1ccccc1	125.0*	-0.7	-61.7	1.9	96.8*	102.1*	25.7	104.9*
COc1ccc(NC(=O)COc2ccc(C(C)C)cc2Br)c([N+](=O)[O-])c1	nt	nt	nt	-0.4	nt	nt	nt	nt
CN1c2ccc(-c3ccccc3)cc2[C@@H]2[C@@H](CCN2C(=O)Cc2cccnc2)[C@@H]1CO	106.0*	0.0	-0.3	nt	108.8*	71.0	2.1	1.4
CCCC#Cc1ccc2c(c1)O[C@@H](CN(C)C(=O)Nc1ccc(OC)cc1)[C@H](C)CN([C@@H](C)CO)S2(=O)=O	92.4	0.8	-43.3	nt	nt	nt	nt	nt
Cc1ccccc1OCC(=O)Nc1cc2nn(-c3ccccc3)nc2cc1Cl	nt	nt	nt	-0.1	nt	nt	nt	nt
Cc1cccc(-c2ccc([C@@H]3[C@@H](CO)N4CCCCN(S(=O)(=O)c5cn(C)cn5)C[C@H]34)cc2)c1	102.1*	-0.1	8.3	nt	11.1	-15.5	9.4	8.5
COc1cccc(-c2ccc([C@H]3[C@H]4CN(CC5CCOCC5)CCCCN4[C@H]3CO)cc2)c1	103.9*	nt	-14.5	nt	73.7	23.1	3.1	57.8*
